The results in this text go back to ChEMBL document CHEMBL4477165, “Eremophilane-Type Sesquiterpenoids from an Acremonium sp. Fungus Isolated from Deep-Sea Sediments” (J Nat Prod, 2016).

Data set [1] in a line: Cytotoxicity against mouse RAW264.7 cells assessed as reduction in cell viability after 24 hrs by MTT assay. The data set is classed as cell-based. The method, boiled down:
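MTT viability test in RAW 264.7 cells plated at 5 × 10^3 per well for 24 h. Cells were treated with sample at final 50 μM in 1% DMSO for 24 h. 1% DMSO served as vehicle control and cell-free medium as blank. MTT was added for 4 h, formazan dissolved in DMSO, and absorbance read at 490 nm.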
For orientation: Tetrazolium dyes change colour on reduction, which living cells bring about.

The subject of data set [2] is RAW264.7. Put plainly: Antiinflammatory activity in mouse RAW264.7 cells assessed as inhibition of LPS-induced NO production at 50 uM by Griess assay. The data set is classed as functional. The method, boiled down:
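RAW 264.7 cells grown in DMEM with 10% FBS, penicillin/streptomycin, 37 °C, 5% CO2. Seeded 5 × 10^4 cells/well for 24 h, then given sample (final 50 μM, 1% DMSO) plus 2 μg/mL LPS for 24 h. Supernatant mixed with Griess reagents I and II, absorbance read at 540 nm. % inhibition computed against LPS-only (model) and no-LPS (blank) wells.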
On the technique in general: The Griess reaction detects nitrite, a stable product of nitric oxide.

Data set [3] in a line: Cytotoxicity against mouse RAW264.7 cells assessed as cell survival at 50 uM after 24 hrs by MTT assay. The data set is classed as cell-based. The note with it: read-out: Survival. The method, boiled down:
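RAW 264.7 mouse macrophages in DMEM with 10% FBS, penicillin and streptomycin, at 37 °C under 5% CO2. Seeded at 5 × 10^3 cells/well for 24 h, then exposed 24 h to samples at 50 μM final (1% DMSO; vehicle and cell-free blanks). MTT added, 4 h, medium replaced with DMSO, absorbance read at 490 nm.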

Data set [4] relates to RAW264.7. Kind of data set: Antiinflammatory activity in mouse RAW264.7 cells assessed as inhibition of LPS-induced NO production by Griess assay. In kind it is functional, cell-based. The method in brief:
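RAW 264.7 cells in DMEM/10% FBS seeded at 5 × 10^4 per well for 24 h. Samples added in DMSO (1% final) together with 2 μg/mL LPS and incubated 24 h. Nitrite read at 540 nm by Griess reagent.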

Data set [5] is described as follows: Inhibition of NF-kappaB (unknown origin) expressed in mouse RAW264.7 cells pretreated for 1 hr followed by stimulation with LPS measured after 6 hrs by luciferase reporter gene assay. In kind it is cell-based. The method in brief:
(§1)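 RAW 264.7 cells stably carrying a pNF-κB-Luc reporter, kept in DMEM/10% FBS with geneticin 500 μg/mL, 37 °C. Pretreated 1 h with sample (0.78–200 μM) and then stimulated with E. coli 055:B5 LPS for 6 h. […] Triplicates, mean ± SD; IC50 by sigmoidal nonlinear regression.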
(In general: In a reporter assay the amount or activity of a reporter protein is the signal.)

Data set [6] has as its system RAW264.7. Put plainly: Inhibition of NF-kappaB (unknown origin) expressed in mouse RAW264.7 cells at 50 uM pretreated for 1 hr followed by stimulation with LPS measured after 6 hrs by luciferase reporter gene assay. The data set is classed as cell-based. The method in brief: as §1

With `C=C(CO)[C@@H]1C[C@@]2(C)C(=CC(=O)C[C@@H]2C)C[C@H]1O`, the CC50 (as a rule, the concentration that lowers cell viability or growth by half) at 24 h in data set [1] is greater than 50 µM. Also, the inhibition (commonly the share of the control response that was lost under treatment) at 50 µM in the data set on RAW264.7 [2] was determined as 7%. The viability at 24 h, 50 µM in data set [3] was greater than 90%.

As for `C=C(C)[C@@H]1C[C@@]2(C)C(=C[C@H](O)C[C@@H]2C)C[C@H]1OC(C)=O`, the CC50 at 24 h in data set [1] is greater than 50 µM. Further, in the data set on RAW264.7 [2], the inhibition at 50 µM is 30%. Also, the viability at 24 h, 50 µM in data set [3] was greater than 90%.

Regarding `C/C=C/CCC(=O)O[C@H]1C=CC2=CC(=O)/C(=C(\C)C(=O)O)C[C@]2(C)[C@H]1C`, the IC50 (in general, the concentration that inhibits the measured activity by half) in the data set on RAW264.7 [4] was 45 µM. Also, the half-maximal cytotoxic concentration (CC50) at 24 h in data set [1] was greater than 50 µM. The inhibition at 50 µM in the data set with RAW264.7 [2] turned out to be 46%. Moreover, in data set [3], the viability at 24 h, 50 µM is greater than 90%.

For `CC1=C2C[C@]3(C)[C@@H](C)C=C[C@H](O)[C@]3(O)C=C2OC1=O`, the CC50 at 24 h in data set [1] was greater than 50 µM. Also, the inhibition at 50 µM with RAW264.7 [2] was 12%. In addition, the viability at 24 h, 50 µM in data set [3] is greater than 90%.

Consider `C=C(C(=O)O)[C@@H]1C[C@@]2(C)C(=CC1=O)C=C[C@H](OC(=O)CC/C=C/C)[C@@H]2C`, for which the IC50 in the data set with RAW264.7 [4] is 8 µM; in data set [5], 78 µM. In addition, in data set [1], the CC50 at 24 h is greater than 50 µM. In addition, the inhibition with RAW264.7 [6] is 40%. Also, the inhibition at 50 µM with RAW264.7 [2] was found to be 97%. Also, the viability at 24 h, 50 µM in data set [3] was greater than 90%.

For `CC(=O)O[C@H]1C(=O)C=C2C=C3OC(=O)C(C)=C3C[C@]2(C)[C@H]1C`, the half-inhibitory concentration (IC50) in the data set on RAW264.7 [4] was determined as 22 µM. In data set [1], the CC50 at 24 h is greater than 50 µM. In addition, in the data set with RAW264.7 [2], the inhibition at 50 µM was 68%. Further, in data set [3], the viability at 24 h, 50 µM was greater than 90%.

Take `C=C(C)[C@@H]1C[C@@]2(C)C(=C[C@H](O)C[C@@H]2C)C[C@H]1O`: the 50% cytotoxic concentration (CC50) at 24 h in data set [1] was greater than 50 µM. Moreover, the inhibition at 50 µM in the data set on RAW264.7 [2] turned out to be 24%. In addition, in data set [3], the viability at 24 h, 50 µM is greater than 90%.

Regarding `C/C=C/CCC(=O)O[C@H]1C=CC2=CC(=O)[C@H](/C(C=O)=C\OC)C[C@]2(C)[C@H]1C`, the IC50 in the data set on RAW264.7 [4] was determined as 25 µM. Also, in data set [1], the half-maximal cytotoxic concentration (CC50) at 24 h is greater than 50 µM. Moreover, the inhibition with RAW264.7 [6] turned out to be 38%. For the same compound, the inhibition at 50 µM with RAW264.7 [2] came to 66%. For the same compound, in data set [3], the viability at 24 h, 50 µM is greater than 90%.

For the compound `CC1=C2C[C@@]3(C)C(=C[C@H](O)[C@@H](O)[C@@H]3C)C=C2OC1=O`, in data set [1], the CC50 at 24 h is greater than 50 µM. Further, the inhibition at 50 µM in the data set on RAW264.7 [2] amounted to 21%. For the same compound, the viability at 24 h, 50 µM in data set [3] was greater than 90%.

For the compound `C=C(C)[C@@H]1C[C@@]2(C)C(=CC1=O)C[C@H](OC(C)=O)C[C@@H]2C`, the cytotoxic concentration (CC50) at 24 h in data set [1] was greater than 50 µM. Besides, in the data set with RAW264.7 [2], the inhibition at 50 µM was determined as 29%. Also, the viability at 24 h, 50 µM in data set [3] was greater than 90%.

Turning to `S=C(S)N1CCCC1` [PYRROLIDINE DITHIOCARBAMATE], the IC50 in data set [5] stood at 37 µM.

For `C/C=C/CCC(=O)O[C@H]1C=CC2=C[C@]3(O)OC(=O)C(CO)=C3C[C@]2(C)[C@H]1C`, in the data set with RAW264.7 [4], the IC50 was 26 µM. Besides, the CC50 at 24 h in data set [1] is greater than 50 µM. Besides, the inhibition in the data set on RAW264.7 [6] was 20%. Besides, the inhibition at 50 µM with RAW264.7 [2] came out at 63%. Further, the viability at 24 h, 50 µM in data set [3] is greater than 90%.

With `C=C(C)[C@@H]1C[C@@]2(C)C(=CC(=O)C[C@@H]2C)C[C@H]1O`, in data set [1], the CC50 at 24 h is greater than 50 µM. Also, the inhibition at 50 µM in the data set on RAW264.7 [2] worked out at 4%. Further, the viability at 24 h, 50 µM in data set [3] is greater than 90%.

Take `CC1=C2C[C@@]3(C)C(=C[C@@H](O)[C@H](O)[C@@H]3C)C=C2OC1=O`: the CC50 at 24 h in data set [1] was greater than 50 µM. Also, the inhibition at 50 µM with RAW264.7 [2] was 11%. Besides, in data set [3], the viability at 24 h, 50 µM was greater than 90%.

On to `C/C=C/CCC(=O)O[C@H]1C=CC2=C[C@]3(O)OC(=O)C(C)=C3C[C@]2(C)[C@H]1C`, for which the IC50 in the data set on RAW264.7 [4] is 15 µM; in data set [5] it was 72 µM. In addition, the CC50 at 24 h in data set [1] is greater than 50 µM. In the data set with RAW264.7 [6], the inhibition worked out at 42%. Besides, in the data set on RAW264.7 [2], the inhibition at 50 µM turned out to be 92%. Moreover, the viability at 24 h, 50 µM in data set [3] was greater than 90%.

Regarding `CC(=O)O[C@H]1[C@H](O)C=C2C=C3OC(=O)C(C)=C3C[C@]2(C)[C@H]1C`, the CC50 at 24 h in data set [1] is greater than 50 µM. In the data set with RAW264.7 [2], the inhibition at 50 µM is 36%. For the same compound, the viability at 24 h, 50 µM in data set [3] is greater than 90%.

As to `C=C(C)[C@@H]1C[C@@]2(C)C(=CC1=O)[C@H](O)[C@H](O)C[C@@H]2C`, in data set [1], the CC50 at 24 h is greater than 50 µM. Moreover, in the data set on RAW264.7 [2], the inhibition at 50 µM turned out to be 22%. The viability at 24 h, 50 µM in data set [3] is greater than 90%.

Take `C=C(C(=O)O)[C@@H]1C[C@@]2(C)C(=CC1=O)C=C[C@H](O)[C@@H]2C`: the CC50 at 24 h in data set [1] is greater than 50 µM. Moreover, in the data set with RAW264.7 [2], the inhibition at 50 µM is 11%. Moreover, the viability at 24 h, 50 µM in data set [3] was greater than 90%.

Turning to `O=c1c(O)c(-c2ccc(O)c(O)c2)oc2cc(O)cc(O)c12` [QUERCETIN], the IC50 with RAW264.7 [4] is 15 µM. In data set [1], the CC50 at 24 h was greater than 50 µM.

Consider `CC1=C2C[C@@]3(C)C(=C[C@@H](O)[C@@H](O)[C@@H]3C)C=C2OC1=O`, for which, in data set [1], the half-maximal cytotoxic concentration (CC50) at 24 h is greater than 50 µM. The inhibition at 50 µM in the data set with RAW264.7 [2] came to 23%. The viability at 24 h, 50 µM in data set [3] is greater than 90%.

`C=C(CO)[C@@H]1C[C@@]2(C)C(=C[C@H](O)C[C@@H]2C)C[C@H]1O`: the cytotoxic concentration (CC50) at 24 h in data set [1] was greater than 50 µM. In addition, in the data set with RAW264.7 [2], the inhibition at 50 µM was found to be 15%. Moreover, the viability at 24 h, 50 µM in data set [3] is greater than 90%.

With `CC1=C2C[C@@]3(C)C(=CC(=O)C(O)=C3C)C=C2OC1=O`, in data set [1], the CC50 at 24 h is greater than 50 µM. In the data set on RAW264.7 [2], the inhibition at 50 µM was determined as 16%. In addition, the viability at 24 h, 50 µM in data set [3] was greater than 90%.

For `CC1=C2C[C@]3(C)[C@@H](C)C=C[C@H](O)[C@@]3(O)C=C2OC1=O`, the CC50 at 24 h in data set [1] was greater than 50 µM. Also, the inhibition at 50 µM in the data set on RAW264.7 [2] amounted to 7%. For the same compound, the viability at 24 h, 50 µM in data set [3] was greater than 90%.

In the case of `C=C(C)[C@@H]1C[C@@]2(C)C(=CC1=O)C[C@H](O)C[C@@H]2C`, in data set [1], the CC50 at 24 h was greater than 50 µM. For the same compound, the inhibition at 50 µM in the data set with RAW264.7 [2] worked out at 16%. Further, the viability at 24 h, 50 µM in data set [3] was greater than 90%.
